Measurements gathered from unrelated publications.
Protocols differ between the studies behind these lines.
Target: Non-receptor tyrosine-protein kinase TNK1 (TNK1, Homo sapiens, UniProt Q13470)
One construct used (Q13470 1-666): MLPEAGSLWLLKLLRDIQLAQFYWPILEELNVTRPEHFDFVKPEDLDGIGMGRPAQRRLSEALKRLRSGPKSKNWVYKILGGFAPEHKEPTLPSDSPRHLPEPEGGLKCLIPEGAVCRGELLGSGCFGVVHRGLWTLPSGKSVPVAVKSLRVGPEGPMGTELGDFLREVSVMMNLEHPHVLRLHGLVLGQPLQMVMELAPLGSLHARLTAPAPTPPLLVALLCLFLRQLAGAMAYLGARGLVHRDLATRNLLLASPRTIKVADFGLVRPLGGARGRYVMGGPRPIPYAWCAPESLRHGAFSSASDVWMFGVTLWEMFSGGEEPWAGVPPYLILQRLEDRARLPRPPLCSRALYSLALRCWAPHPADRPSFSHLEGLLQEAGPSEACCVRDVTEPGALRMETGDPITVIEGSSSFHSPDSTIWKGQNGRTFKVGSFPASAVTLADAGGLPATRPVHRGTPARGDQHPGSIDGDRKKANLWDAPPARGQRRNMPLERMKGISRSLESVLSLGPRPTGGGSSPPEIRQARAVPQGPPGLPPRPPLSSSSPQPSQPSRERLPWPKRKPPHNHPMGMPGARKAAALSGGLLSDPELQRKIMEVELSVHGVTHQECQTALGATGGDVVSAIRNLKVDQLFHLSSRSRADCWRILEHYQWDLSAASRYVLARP

SMILES	observed	method	concentration	remaining binding [%]
COc1cnc(Nc2cccc(S(N)(=O)=O)c2)nc1N1CCN(c2ccccc2)C(=O)C1	binding	competition with immobilised ligand	1 µM	100
COc1ncc2cc3ccccc3nc2c1C#N	cell-free assay	competition with immobilised ligand	5 µM	100
Cc1cnc(Nc2ccc(C(=O)N3CCC(N4CCCC4)CC3)cc2)nc1-c1cc2ccccc2s1	binding	competition with immobilised ligand	1 µM	13
CCN1CCN(Cc2ccc(C(=O)Nc3ccc(C)c(Oc4ccc5c(c4)CC(=O)N5)c3)cc2C(F)(F)F)CC1	binding	competition with immobilised ligand	1 µM	100
O=C(c1ccc(Nc2ncc(Cl)c(-c3ccc(Cl)s3)n2)cc1)N1CCC(N2CCCC2)CC1	binding	competition with immobilised ligand	1 µM	13
C[C@@H](c1ccc(-n2cnc3c(N)ncnc32)cc1)N1CCc2nn(C)c(Cc3ccccc3)c2C1=O	binding	competition with immobilised ligand	0.1 µM	47
N[C@H]1CCN(c2nccc(-c3cnn4ncccc34)n2)C1	binding	–	1 µM	0
C[C@@H](c1cccc(C#N)c1)n1cc(Cl)cc(C(N)=O)c1=N	cell-free assay	competition with immobilised ligand	1 µM	94
CN(C)c1nccc(-c2cnn3ncccc23)n1	binding	–	1 µM	67
O=C(Nc1ccc(Oc2ccc(F)cc2)cc1)N1CCc2ncccc2[C@H]1c1ccc(F)cc1	cell-free assay	competition with immobilised ligand	1 µM	96
CN(c1nccc(-c2cnn3ncccc23)n1)C1CC1	binding	–	1 µM	84
COc1cc(C(=O)N2CCC(N3CCN(C)CC3)CC2)ccc1Nc1ncc2c(n1)N(C)c1ccccc1C(=O)N2C	binding	competition with immobilised ligand	10 µM	2.8
CN1CCN(c2cnc3c(C4CCN(C(=O)c5ccc(OC(F)(F)F)cc5N)CC4)ncnc3c2)CC1	cell-free assay	competition with immobilised ligand	1 µM	100
CN(C)c1ncc(F)c(-c2cnn3ncccc23)n1	binding	–	1 µM	100
O=C(Nc1c[nH]nc1C(=O)NC1CCNCC1)c1cc(F)cc(F)c1	binding	competition with immobilised ligand	1 µM	38
O=C(Nc1cccnn1)N1CCC(=Cc2cccc(Oc3ccc(C(F)(F)F)cn3)c2)CC1	cell-free assay	competition with immobilised ligand	1 µM	98
COc1cnc(Nc2cccc(S(N)(=O)=O)c2)nc1N1CCN(c2ccccc2)CC1	binding	competition with immobilised ligand	1 µM	98
CN(C)c1nccc(-c2cnc3ncccn23)n1	binding	–	1 µM	100
CNC(=O)c1ccc(Nc2ncc(C(F)(F)F)c(NCc3nccnc3N(C)S(C)(=O)=O)n2)cc1	cell-free assay	competition with immobilised ligand	0.1 µM	100
C[C@H]1CCN(c2nccc(-c3cnn4ncccc34)n2)C1	binding	–	1 µM	100
CC1=C(C#N)C(c2ccc3c(c2)c(NC(=O)c2ccccc2C)nn3C)C(C#N)=C(C)N1	cell-free assay	competition with immobilised ligand	1 µM	76
O=C(c1ccc(Nc2nccc(-c3cc4ccccc4s3)n2)cc1)N1CCC(N2CCCC2)CC1	binding	competition with immobilised ligand	1 µM	27
